Data set [1] in a line: Binding affinity to AT-rich FAM-TATAAGATTTTCTTATA-TAMRA DNA (unknown origin) assessed as change in melting temperature at 1 uM by FRET assay. The procedure, abridged: (§1)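 Fam/Tamra-labelled hairpins, 400 nM in 50 mM potassium cacodylate pH 7.4, annealed at 85 °C for 5 min, cooled over 5 h, then mixed 1:1 with ligand diluted from DMSO stock; ligand 1 μM, 24 h incubation. Fluorescence (excitation 450−495, emission 515−545 nm) read every 0.5 °C from 30−100 °C; Tm from first-derivative maximum of smoothed curves, ΔTm versus blank.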

Data set [2] can be described thus: Binding affinity to GC-rich FAM-GCGCAGATTTTCTGCGC-TAMRA DNA (unknown origin) assessed as change in melting temperature at 1 uM by FRET assay. The method, boiled down: as §1
In the next data set the test system is WI-38. Description: Cytotoxicity against human WI38 cells after 96 hrs by MTT assay. It counts as cell-based. The following applies: WI-38, 96 h. The method, boiled down: (§2)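 Adherent cells were grown at 37 °C in 5% CO2 in DMEM or MEM with 10% FBS, L-glutamine, nonessential amino acids and hydrocortisone, then seeded to 30–40% confluence. Compounds were dissolved in water at up to 100 μM, serially diluted tenfold and added for 96 h of continuous exposure. MTT absorbance was read at 570 nm, and IC50 was taken from dose–response analysis.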

The subject of the next data set is A549. Description: Cytotoxicity against human A549 cells after 96 hrs by MTT assay. The format is functional, cell-based. The note with it: A549, 96 h. The method, boiled down:
as §2
(In general: Tetrazolium assays rely on reduction of a dye to a coloured formazan, in cell work by metabolically active cells.)

The test system of data set [3] is MDA-MB-231. The experiment in a line: Cytotoxicity against human MDA-MB-231 cells after 96 hrs by MTT assay. The format is functional, cell-based. The following applies: MDA-MB-231, 96 h. The method, boiled down:
as §2

Data set [4] in a line: Toxicity in ip dosed Swiss Webster mouse. The format is organism-based. The following applies: in vivo.
A short description of data set [5]: Selectivity ratio of deltaTm for GC-rich FAM-GCGCAGATTTTCTGCGC-TAMRA DNA (unknown origin) to deltaTm for AT-rich FAM-TATAAGATTTTCTTATA-TAMRA DNA (unknown origin). The method, boiled down:
as §1

Another data set deals with MCF7. Description: Cytotoxicity against human MCF7 cells after 96 hrs by MTT assay. It counts as functional, cell-based. The note with it: MCF7, 96 h. The procedure, abridged: as §2
Data set [6] has as its system Mus musculus. Description: Toxicity in Swiss Webster mouse assessed as weight loss at 400 ug/kg/day, ip. It counts as organism-based. The note with it: in vivo, 0.4 mg/kg.
Data set [7] in a line: Cytotoxicity against human primary CLL cells after 96 hrs by annexin V/propidium iodide staining-based FACS flow cytometric analysis. The format is functional, cell-based. The method, boiled down:
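Freshly isolated peripheral blood CLL cells at 1 × 10^6/mL were cultured in RPMI with penicillin, streptomycin and 10% FCS at 37 °C in 5% CO2. Serial dilutions of compound from DMSO stocks were added, with drug-free control cultures. Apoptosis was measured by annexin V/propidium iodide flow cytometry, in duplicate. LD50 came from sigmoidal curves of log concentration against percentage apoptosis.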
A general note: In flow cytometry, cells or beads pass a laser one at a time.

A further data set has as its system A2780. The experiment in a line: Cytotoxicity against human A2780 cells after 96 hrs by MTT assay. The format is functional, cell-based. The note with it: A2780, 96 h. The method, boiled down: as §2
The test system of data set [8] is CLL. The experiment in a line: Inhibition of NFkappaB-mediated IkappaBalpha phosphorylation in human primary CLL cells at 0.1 nM after 24 hrs by Western blotting analysis. The format is cell-based. The method, boiled down:
(§3)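 Primary CLL cells exposed 24 h, washed in PBS and lysed in HEPES-based buffer with NaF, iodoacetamide, NP40, PMSF, orthovanadate, protease and phosphatase inhibitors; Western blots probed for phosphorylated IκBα and p65, actin as loading control.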
(A western blot detects proteins with antibodies after separation by electrophoresis.)

Data set [9] concerns MDA-MB-231. The experiment in a line: Antitumor activity against human MDA-MB-231 cells xenografted in iv dosed MF1 nude mouse administered for 5 consecutive days followed by 2 drug-free days repeated for 4 weeks relative to control. It counts as functional, organism-based. The method, boiled down:
(§4)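 MDA-MB-231 cells (5 × 10^6) implanted subcutaneously in flank of female MF1 nude mice (2−3 months, 20−25 g), passaged as ~1 mm3 tumor pieces; at ~0.06 cm3 (three weeks) split into groups of six. Agent in DMSO diluted in saline, tail-vein iv at 250 or 300 μg/kg/day, 5 days on/2 off for four weeks; untreated controls. Tumor volume (L×W×H×π/6) and body weight every 3−4 days.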

Data set [10] concerns MDA-MB-231. The experiment in a line: Antitumor activity against human MDA-MB-231 cells xenografted in MF1 nude mouse at 300 ug/kg/day, iv administered for 5 consecutive days followed by 2 drug-free days repeated for 4 weeks measured up to 3 weeks after last dose. The format is functional, organism-based. The procedure, abridged:
as §4

In data set [11] the test system is Mus musculus. Description: Toxicity in MF1 nude mouse xenografted with human MDA-MB-231 cells at 250 to 300 ug/kg/day, iv. The note with it: in vivo. The format is organism-based. The procedure, abridged: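 Female MF1 nude mice (2–3 months old, 20–25 g) carried subcutaneous flank MDA-MB-231 xenografts. At about 0.06 cm3 the mice were split into groups of six: 250 or 300 μg/kg iv by tail vein, or untreated. Compound was dissolved in DMSO and diluted in saline, given daily for 5 days then 2 days off, over 4 weeks. Body weight and signs of toxicity (>20% weight loss) were checked every 3–4 days.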

The subject of data set [12] is HeLa. Description: Downregulation of EGR in human HeLa cells at 10 nM after 4 hrs relative to control. It counts as functional. The procedure, abridged: (§5)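 Nuclear extracts from 1 × 10^7 HeLa cells treated 4 h, plus untreated controls; 10 μg nuclear protein per sample run on a 48-transcription-factor activation profiling plate array per kit instructions.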
Data set [13] relates to HeLa. Description: Downregulation of NFAT in human HeLa cells at 10 nM after 4 hrs relative to control. The format is functional. The method, boiled down:
as §5

Data set [14] concerns CLL. The experiment in a line: Inhibition of NFkappaB-mediated p65 phosphorylation in human primary CLL cells at 0.1 nM after 24 hrs by Western blotting analysis. It counts as cell-based. The procedure, abridged: as §3
The subject of data set [15] is MIA PaCa-2. The experiment in a line: Inhibition of NFkappaB in human MIAPaCa2 cells xenografted in mouse assessed as downregulation of BCL2 by immunohistochemical staining relative to control. The format is cell-based. The procedure, abridged:
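Sections of MIA PaCa-2 xenograft tumors from treated and untreated mice: peroxidase quenched with 0.3% H2O2/methanol 15 min, blocked in 3% goat serum/PBS 30 min, 2 μg/mL BCL2 antibody 1 h at room temperature, then HRP […] antibody 1 h; staining quantified against controls.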

The subject of data set [16] is HeLa. Description: Downregulation of SMAD in human HeLa cells at 10 nM after 4 hrs relative to control. The format is functional. The procedure, abridged:
as §5

Data set [17] concerns HeLa. The experiment in a line: Inhibition of NFkappaB activity in human HeLa cells at 10 nM after 4 hrs relative to control. The format is cell-based. The procedure, abridged: as §5
Data set [18] relates to MIA PaCa-2. Description: Antitumor activity against human MIAPaCa2 cells xenografted in MF1 nude mouse at 300 ug/kg/day, iv administered for 5 consecutive days followed by 2 drug-free days repeated for 3 weeks relative to control. It counts as functional, organism-based. The procedure, abridged: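 MIA PaCa-2 cells (5 × 10^6) implanted subcutaneously in flank of female MF1 nude mice (2−3 months, 20−25 g); at ~0.06 cm3, groups of six. DMSO stock diluted in saline, given by tail-vein injection at 300 μg/kg/day, five days on, two off, for three weeks; vehicle controls. Tumors measured every 3−4 days by ellipsoid formula; mice weighed for toxicity.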

The next data set deals with A-431. Description: Cytotoxicity against human A431 cells after 96 hrs by MTT assay. The format is functional, cell-based. The note with it: A-431, 96 h. The procedure, abridged:
as §2

Data set [19] concerns HeLa. The experiment in a line: Downregulation of OCT4 in human HeLa cells at 10 nM after 4 hrs relative to control. It counts as functional. The method, boiled down:
as §5

Data set [20] concerns Mus musculus. Description: Toxicity in Swiss Webster mouse at 350 ug/kg/day, ip. The following applies: in vivo, 0.35 mg/kg. The format is organism-based.

Calls of active or inactive are those of the source. No cut-off for these calls is given here.

For `COC(=O)c1cc(-c2ccc(NC(=O)c3cc(NC(=O)CCCOc4cc5c(cc4OC)C(=O)N4CCC[C@H]4C=N5)cn3C)cc2)cn1C`, the ΔTm (usually the shift of the melting midpoint relative to a reference) in [1] came out at 5 °C; in data set [2], 1.4 °C. The IC50 (in general, the concentration that gives 50% inhibition) in the data set with WI-38 was 474000 pM; with A549 it was 56 pM; in the data set on MDA-MB-231 [3], 0.065 pM; in the data set with MCF7, 0.02 pM; in data set [7], 98 pM; in the data set on A2780, 13 pM. The same molecule yielded an MTD in data set [4] of 0.4 mg/kg/day. Moreover, the Ratio in data set [5] was determined as 0.28. For the same molecule, in the data set on Mus musculus [6], the Activity result is listed as “Toxic”.

For `COC(=O)c1cc(-c2ccc(NC(=O)c3nc(NC(=O)CCCOc4cc5c(cc4OC)C(=O)N4CCC[C@H]4C=N5)cn3C)cc2)cn1C`, the results for the ΔTm in data set [1] and in [2] were 6 °C and 6.2 °C, respectively. Besides, the IC50 came to 129000 pM in the data set on WI-38; 34 pM with A549; 0.18 pM in the data set with MDA-MB-231 [3]; 0.02 pM in the data set with MCF7; 170 pM in [7]; 18 pM in the data set with A-431. In addition, the IC50 with A2780 was found to be 21 pM. Further, the inhibition result in the data set with CLL [8], in the data set with CLL [14] and in the data set with MIA PaCa-2 [15] was “Active” in each case. Moreover, the Activity result in the data set on MDA-MB-231 [9] was “Dose-dependent effect”; with Mus musculus [11], “Non-toxic”; in the data set with HeLa [12], 30%; in the data set on HeLa [13], 30%; with HeLa [16], 30%; with HeLa [19] it was 30%. The Activity entry in the data set with Mus musculus [20] is listed as “Non-toxic”. Besides, the MTD in data set [4] stood at 0.4 mg/kg/day. Moreover, the outcome in the data set on MDA-MB-231 [10] and in the data set with MIA PaCa-2 [18] was Active. Further, the Ratio in [5] was found to be 1.03. For the same molecule, the inhibition (as a rule, the change of the read-out against control, counted positive when it falls) in the data set on HeLa [17] is 50%.

(Values after ChEMBL document CHEMBL2321778, “GC-targeted C8-linked pyrrolobenzodiazepine-biaryl conjugates with femtomolar in vitro cytotoxicity and in vivo antitumor activity in mouse models” (J Med Chem, 2013).)
